In ChEMBL document CHEMBL1152161, “A facile synthesis, antibacterial, and antitubercular studies of some piperidin-4-one and tetrahydropyridine derivatives” (2008):
Values after ≈ are worked out from the molar mass of the structure shown. Active and inactive are the calls of the source. The rule behind the calls is not given here.

What was measured:
[1] = test system: Klebsiella pneumoniae; experiment: Antibacterial activity against Klebsiella pneumoniae at 128 ug/mL by broth micro dilution method; assay type: functional, organism-based
[2] = test system: Staphylococcus epidermidis; experiment: Antibacterial activity against Staphylococcus epidermidis at 128 ug/mL by broth micro dilution method; assay type: functional, organism-based
[3] = test system: Staphylococcus aureus; experiment: Antibacterial activity against methicillin-resistant Staphylococcus aureus at 128 ug/mL by broth micro dilution method; assay type: functional, organism-based
Summary of the method: (§1)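 MIC90 was determined by broth microdilution following NCCLS methods. Linezolid and trovafloxacin were run as positive controls, with DMSO as the negative control. Compounds were tested up to a top concentration of 128.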

[4] = test system: Enterococcus faecium; experiment: Antibacterial activity against Enterococcus faecium at 128 ug/mL by broth micro dilution method; assay type: functional, organism-based
[5] = test system: Staphylococcus epidermidis; experiment: Antibacterial activity against methicillin-resistant Staphylococcus epidermidis at 128 ug/mL by broth micro dilution method; assay type: functional, organism-based; summary of the method: as §1
[6] = test system: Enterococcus faecalis; experiment: Antibacterial activity against vancomycin-resistant Enterococcus faecalis at 128 ug/mL by broth micro dilution method; assay type: functional, organism-based; summary of the method: as §1
[7] = test system: Escherichia coli; experiment: Antibacterial activity against Escherichia coli LCB0010 at 128 ug/mL by broth micro dilution method; assay type: functional, organism-based
[8] = test system: Haemophilus influenzae; experiment: Antibacterial activity against Haemophilus influenzae at 128 ug/mL by broth micro dilution method; assay type: functional, organism-based
[9] = test system: Staphylococcus aureus; experiment: Antibacterial activity against Staphylococcus aureus by broth micro dilution method; assay type: functional
Summary of the method: (§2)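 MIC90 was found by broth microdilution following NCCLS methods. Compounds were tested up to a top concentration of […]. Linezolid and trovafloxacin served as positive controls and DMSO as the negative control.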

[10] = test system: Enterococcus faecalis; experiment: Antibacterial activity against Enterococcus faecalis by broth micro dilution method; assay type: functional; summary of the method: as §2
[11] = test system: Moraxella catarrhalis; experiment: Antibacterial activity against Moraxella catarrhalis at 128 ug/mL by broth micro dilution method; assay type: functional, organism-based
[12] = test system: Escherichia coli; experiment: Antibacterial activity against Escherichia coli LCB0011 at 128 ug/mL by broth micro dilution method; assay type: functional, organism-based
[13] = test system: Escherichia coli; experiment: Antibacterial activity against Escherichia coli LCB0012 at 128 ug/mL by broth micro dilution method; assay type: functional, organism-based
[14] = test system: Mycobacterium tuberculosis; experiment: Antitubercular potency, ratio of Rifampicin MIC to drug MIC against Mycobacterium tuberculosis H37Rv ATCC 27294; assay type: functional
[15] = test system: Enterococcus faecalis; experiment: Antibacterial activity against vancomycin and linezolid-resistant Enterococcus faecalis at 128 ug/mL by broth micro dilution method; assay type: functional, organism-based; summary of the method: as §1
[16] = test system: Mycobacterium tuberculosis; experiment: Antitubercular activity against Mycobacterium tuberculosis H37Rv ATCC 27294 by radiometric respiratory technique; assay type: functional
[17] = test system: Enterococcus faecium; experiment: Antibacterial activity against vancomycin-resistant Enterococcus faecium by broth micro dilution method; assay type: functional; conditions: for MIC90: Enterococcus faecium; summary of the method: as §1
[18] = test system: Mycobacterium tuberculosis; experiment: Antitubercular potency, ratio of Isoniazid MIC to drug MIC against Mycobacterium tuberculosis H37Rv ATCC 27294; assay type: functional
[19] = test system: Pseudomonas aeruginosa; experiment: Antibacterial activity against Pseudomonas aeruginosa at 128 ug/mL by broth micro dilution method; assay type: functional, organism-based
[20] = test system: Enterococcus faecalis; experiment: Antibacterial activity against vancomycin-resistant Enterococcus faecalis by broth micro dilution method; assay type: functional; summary of the method: as §1
[21] = test system: Staphylococcus aureus; experiment: Antibacterial activity against methicillin-resistant Staphylococcus aureus by broth micro dilution method; assay type: functional; summary of the method: as §1
[22] = test system: Escherichia coli; experiment: Antibacterial activity against Escherichia coli LCB0011 by broth micro dilution method; assay type: functional; summary of the method: as §2
[23] = test system: Staphylococcus epidermidis; experiment: Antibacterial activity against Staphylococcus epidermidis by broth micro dilution method; assay type: functional; summary of the method: as §1
[24] = test system: Staphylococcus epidermidis; experiment: Antibacterial activity against methicillin-resistant Staphylococcus epidermidis by broth micro dilution method; assay type: functional; summary of the method: as §1
[25] = test system: Enterococcus faecalis; experiment: Antibacterial activity against Enterococcus faecalis at 128 ug/mL by broth micro dilution method; assay type: functional, organism-based
[26] = test system: Moraxella catarrhalis; experiment: Antibacterial activity against Moraxella catarrhalis by broth micro dilution method; assay type: functional; summary of the method: as §2
[27] = test system: Escherichia coli; experiment: Antibacterial activity against Escherichia coli LCB0012 by broth micro dilution method; assay type: functional; summary of the method: as §2
[28] = test system: Enterococcus faecium; experiment: Antibacterial activity against vancomycin-resistant Enterococcus faecium at 128 ug/mL by broth micro dilution method; assay type: functional, organism-based; summary of the method: as §1
[29] = test system: Staphylococcus aureus; experiment: Antibacterial activity against Staphylococcus aureus at 128 ug/mL by broth micro dilution method; assay type: functional, organism-based
[30] = test system: Enterococcus faecalis; experiment: Antibacterial activity against vancomycin and linezolid-resistant Enterococcus faecalis by broth micro dilution method; assay type: functional; summary of the method: as §1

Compound | Activity [1] | Activity [2] | Activity [3] | Activity [4] | Activity [5] | Activity [6] | Activity [7] | Activity [8] | MIC90 [9] | MIC90 [10] | Activity [11] | Activity [12] | Activity [13] | Ratio [14] | Activity [15] | MIC [16] | MIC90 [17] | Ratio [18] | Activity [19] | Activity [25] | further results
COc1ccccc1C1C(C)C(=O)C(C)C(c2ccccc2OC)N1C(=O)Cn1cnc2ccccc21 (stereo unspecified) | inactive | inactive | inactive | inactive | inactive | inactive | inactive | inactive | 32 µg/mL (≈ 64.3 µM) | 64 µg/mL (≈ 129 µM) | inactive | inactive | inactive | 25 | inactive | 128 µg/mL (≈ 257 µM) | 16 µg/mL (≈ 32.2 µM) | 0.19 | inactive | – | –
Cc1ccc(C2C(C)C(=O)C(C)C(c3ccc(C)cc3)N2C(=O)Cn2cnc3ccccc32)cc1 (stereo unspecified) | inactive | inactive | – | inactive | inactive | – | inactive | inactive | 64 µg/mL (≈ 137 µM) | 128 µg/mL (≈ 275 µM) | inactive | – | – | – | inactive | – | 32 µg/mL (≈ 68.7 µM) | – | inactive | – | MIC90 [20]: 128 µg/mL (≈ 275 µM); MIC90 [21]: 64 µg/mL (≈ 137 µM); MIC90 [22]: 128 µg/mL (≈ 275 µM)
CCOC(=O)C1=C(OS(=O)(=O)c2cccs2)CC(c2ccccc2)N(C(=O)CCl)C1c1ccccc1 (stereo unspecified) | inactive | – | – | inactive | – | inactive | inactive | inactive | 32 µg/mL (≈ 58.6 µM) | – | – | – | inactive | 100 | inactive | 32 µg/mL (≈ 58.6 µM) | – | 0.78 | inactive | inactive | MIC90 [23]: 64 µg/mL (≈ 117 µM); MIC90 [21]: 64 µg/mL (≈ 117 µM); MIC90 [24]: 128 µg/mL (≈ 234 µM); MIC90 [26]: 32 µg/mL (≈ 58.6 µM); MIC90 [22]: 128 µg/mL (≈ 234 µM); Activity [17]: 32 µg/mL
COc1ccc(C2C(C)C(=O)C(C)C(c3ccc(OC)cc3)N2C(=O)Cn2cnc3ccccc32)cc1 (stereo unspecified) | inactive | inactive | – | inactive | inactive | inactive | inactive | inactive | 16 µg/mL (≈ 32.2 µM) | 64 µg/mL (≈ 129 µM) | – | inactive | – | 50 | inactive | 64 µg/mL (≈ 129 µM) | 16 µg/mL (≈ 32.2 µM) | 0.39 | inactive | – | MIC90 [21]: 128 µg/mL (≈ 257 µM); MIC90 [26]: 16 µg/mL (≈ 32.2 µM); MIC90 [27]: 128 µg/mL (≈ 257 µM)
COc1cc(OC)cc(C2CC(=O)C(C)C(c3cc(OC)cc(OC)c3)N2C(=O)Cn2cnc3ccccc32)c1 (stereo unspecified) | inactive | inactive | inactive | inactive | inactive | inactive | inactive | inactive | – | – | inactive | inactive | inactive | – | inactive | – | – | – | inactive | inactive | Activity [28]: inactive; Activity [29]: inactive
COc1ccc(C2CC(=O)C(C)C(c3ccc(OC)cc3)N2C(=O)Cn2cnc3ccccc32)cc1 (stereo unspecified) | inactive | inactive | inactive | inactive | inactive | inactive | inactive | inactive | – | – | inactive | inactive | – | – | inactive | – | 128 µg/mL (≈ 265 µM) | – | inactive | inactive | Activity [29]: inactive; MIC90 [27]: 128 µg/mL (≈ 265 µM)
CCOC(=O)C1=C(O)CC(c2ccccc2)N(C(=O)Cn2cnc3ccccc32)C1c1ccccc1 (stereo unspecified) | inactive | – | inactive | inactive | inactive | inactive | inactive | inactive | 32 µg/mL (≈ 66.5 µM) | 128 µg/mL (≈ 266 µM) | – | inactive | inactive | 200 | – | 16 µg/mL (≈ 33.2 µM) | 64 µg/mL (≈ 133 µM) | 1.56 | inactive | – | MIC90 [23]: 128 µg/mL (≈ 266 µM); MIC90 [30]: 128 µg/mL (≈ 266 µM); MIC90 [26]: 64 µg/mL (≈ 133 µM)
CO[C@H]1/C=C/O[C@@]2(C)Oc3c(C)c(O)c4c(O)c(c(/C=N/N5CCN(C)CC5)c(O)c4c3C2=O)NC(=O)/C(C)=C\C=C\[C@H](C)[C@H](O)[C@@H](C)[C@@H](O)[C@@H](C)[C@H](OC(C)=O)[C@@H]1C [RIFAMPIN] | – | – | – | – | – | – | – | – | – | – | – | – | – | – | – | 32 µg/mL (≈ 38.9 µM) | – | – | – | – | –
NNC(=O)c1ccncc1 [ISONIAZID] | – | – | – | – | – | – | – | – | – | – | – | – | – | – | – | 0.25 µg/mL (≈ 1.82 µM) | – | – | – | – | –
Cc1ccc(C2CC(=O)C(C)C(c3ccc(C)cc3)N2C(=O)Cn2cnc3ccccc32)cc1 (stereo unspecified) | inactive | inactive | inactive | inactive | inactive | inactive | inactive | inactive | – | – | inactive | inactive | – | – | inactive | – | 64 µg/mL (≈ 142 µM) | – | inactive | inactive | Activity [29]: inactive; MIC90 [27]: 128 µg/mL (≈ 283 µM)
